The record followed here is ChEMBL document CHEMBL4715807, “Development of Small Molecules with a Noncanonical Binding Mode to HIV-1 Trans Activation Response (TAR) RNA” (J Med Chem, 2016).

The source made the active and inactive calls. The calls are words filed in the database; no cut-off is given here.

Assay [1] is described as follows: Binding affinity to HIV1 25-2AP TAR by 2-AP based fluorescence assay. More on the design: species or system Human immunodeficiency virus 1. Conditions: read-out: Kd(app). Summed up: (§1)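 2-AP-labelled TAR hairpin (U23 or U25 replaced) annealed at 95 °C 3 min, cooled ≥30 min, used at 1 μM in PBS pH 7.4 with compound added from DMSO, 30 min at room temperature with rocking. Fluorescence read at ex 310/em 365 nm, compound fluorescence subtracted, normalized to free RNA. Apparent Kd from nonlinear fit; highest concentration 400 μM; triplicates, ± SD.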

A short description of assay [2]: Binding affinity to HIV1 23-2AP TAR by 2-AP based fluorescence assay. The conditions noted are these: read-out: Kd(app). Further details: species or system Human immunodeficiency virus 1. In outline: as §1
Assay [3] is described as follows: Binding affinity to HIV1 TAR by FRET based Tat/TAR displacement assay. Further details: species or system Human immunodeficiency virus 1. Summed up: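 Unlabeled TAR (100 nM) with 16-mer Tat peptide (N-terminal FAM, C-terminal TAMRA; 12 nM) in 50 mM Tris pH 7.4, 20 mM KCl, 0.01% Triton X-100, 5% DMSO; compound added and incubated 30 min at room temperature with rocking. Read at ex 485/em 590 nm. Controls: complex alone for 0% inhibition, peptide alone for 100%.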

The test system of assay [4] is Human immunodeficiency virus 1. As to the kind of experiment: Effect on global topology of HIV-1 RNA 5'-UTR by SHAPE analysis. Summed up:
(§2)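 RNA (5 pmol) heated to 90 °C 3 min, slowly cooled to 4 °C, in 50 mM Tris-HCl pH 8.0, 100 mM NaCl, 5 mM MgCl2, then 37 °C for 15 min. Ligand added to final 5 or 0.5 μM, 10 min at room temperature. 1M7 at final 3.5 mM (DMSO alone for control), 37 °C 5 min. Primer extension with SuperScript III, capillary electrophoresis; control peak areas subtracted.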

Assay [5] has as its system Human immunodeficiency virus 1. Description: Binding affinity to HIV-1 TAR RNA 5'-UTR assessed as induction of chemical reactivity by SHAPE analysis. Summed up: as §2
The subject of assay [6] is Human immunodeficiency virus 1. As to the kind of experiment: Binding affinity to HIV-1 TAR RNA 5'-UTR assessed as 1M7 reactivity reduction throughout TAR with residues U13-14, C19, and G32 by SHAPE analysis. Summed up:
as §2

In assay [7] the test system is Human immunodeficiency virus 1. Description: Binding affinity to HIV1 TAR by NMR analysis. Summed up: (§3)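 NMR buffer: 20 mM d19-Bis-Tris pH 6.5, 10 mM NaCl, DSA reference, in D2O or 95% H2O/5% D2O. Ligand stocks 10 mM in d6-DMSO; free-ligand samples […], final DMSO 15%. RNA heated 90 °C 4 min, snap-cooled at −20 °C. 1D 1H with excitation sculpting; ligand line broadening with 10 μM TAR; TOCSY shift perturbations.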

Assay [8] relates to Human immunodeficiency virus 1. As to the kind of experiment: Binding affinity to HIV1 TAR by TOCSY NMR analysis. In outline:
as §3

Assay [9] has as its system Human immunodeficiency virus 1. As to the kind of experiment: Binding affinity to HIV1 TAR assessed as induction of chemical shift perturbations of TAR residues by NMR analysis. Summed up:
as §3

The test system of assay [10] is Human immunodeficiency virus 1. As to the kind of experiment: Binding affinity to HIV-1 TAR RNA 5'-UTR assessed as decrease in 1M7 reactivity for residue U25 within TAR bulge and U31, G33 and A35 within apical loop by SHAPE analysis. In outline: as §2

Take `Cc1ccc2c(N)c(S(=O)(=O)Nc3cccc(C(F)(F)F)c3)sc2n1`: the Kd in assay [1] and in assay [2] was over 400 µM each time. Also, the IC50 (usually the concentration that inhibits the measured activity by half) in assay [3] was over 400 µM.
Consider `Cc1ccc2c(N)c(-c3nnc(-c4cccc(Cl)c4)o3)sc2n1`, for which the Kd in [1] was 42.5 µM; in assay [2] it was 45.6 µM. In [3], this compound came in with an IC50 of over 400 µM.
Taken in the same sequence, the figures for `Cc1ccc2c(N)c(-c3nc(-c4cccc(C(F)(F)F)c4)no3)sc2n1` were 47.7 µM, 46 µM and 45.1 µM.
On to `Cc1ccc2c(N)c(C(=O)Nc3cccnc3)sc2n1`, for which the Kd in assay [1] came to 68 µM; in assay [2], 89.5 µM. The same compound showed an IC50 in assay [3] of over 400 µM.
Taken in the same sequence, the figures for `Cc1cnc2sc(C(=O)Nc3cccc(C(F)(F)F)c3)c(N)c2c1` were 48.5 µM, 55.4 µM and over 400 µM.
Taken in the same sequence, the figures for `Cc1ccnc2sc(C(=O)Nc3cccc(C(F)(F)F)c3)c(N)c12` were 66.5 µM, 94.1 µM and over 400 µM.
Taken in the same sequence, the figures for `Cc1ccc2c(N)c(C(=O)Nc3ccccc3C(F)(F)F)sc2n1` were 90.1 µM, over 400 µM and 90.4 µM.
In the case of `Cc1ccc2c(n1)sc1c(=O)n(-c3cccc(C(F)(F)F)c3)c(=O)[nH]c12`, the Kd in assay [1] and in assay [2] was over 400 µM in each case. The same compound returned an IC50 in assay [3] of over 400 µM.
For `Nc1c(-c2nnc(-c3cccc(C(F)(F)F)c3)o2)sc2ncccc12`, the results for the Kd in assay [1] and in [2] were 50.2 µM and 44.1 µM, respectively. The IC50 in assay [3] worked out at 37.6 µM.
Taken in the same sequence, the figures for `Cc1ccc2c(N)c(C(=O)Nc3ccc(C(F)(F)F)cc3)sc2n1` were 75.3 µM, 84.1 µM and 87 µM.
As for `Cc1ccc2c(N)c(-c3nnc(-c4cccc(C(F)(F)F)c4)o3)sc2n1`, the results for the Kd in assay [1] and in [2] were 49.1 µM and 75 µM, respectively. This compound also returned an IC50 in assay [3] of 40.1 µM. Moreover, the outcome in assay [4] was inactive. The result in assay [5] and in [6] was Active.
As for `Cc1ccc2c(N)c(-c3nnc(-c4ccccc4)o3)sc2n1`, the Kd in assay [1] amounted to 44.6 µM; in assay [2], 56.9 µM. The compound further had an IC50 in assay [3] of over 300 µM.
The matching figures for `Cc1ccc2c(N)c(C(=O)Nc3cccc(C(F)(F)F)c3)sc2n1`: 47.7 µM, 54.1 µM and over 400 µM.
The matching figures for `Cc1ccc2c(N)c(C(=O)Nc3ccccn3)sc2n1`: 50.3 µM, 64.3 µM and over 400 µM.
The matching figures for `CC(C)c1ccc2c(N)c(C(=O)Nc3cccc(C(F)(F)F)c3)sc2n1`: 43.3 µM, 107 µM and over 400 µM.
On to `Cc1ccc2c(N)c(C(=O)NCc3cccc(C(F)(F)F)c3)sc2n1`, for which the figures for the Kd in assay [1] and in assay [2] were 66.4 µM and 69.4 µM, respectively. The compound further showed an IC50 in [3] of over 400 µM.
For the compound `Cc1ccc2c(N)c(S(=O)(=O)Nc3cccc(F)c3)sc2n1`, the Kd in [1] and in assay [2] was over 400 µM each time. The compound also had an IC50 in [3] of over 400 µM. Further, the result in assay [7] was inactive.
On to `Cc1ccc2c(N)c(C(=O)Nc3ccncc3)sc2n1`, for which the Kd in [1] is 40 µM; in assay [2], 51.1 µM. In assay [3], this compound had an IC50 of over 400 µM. The outcome in assay [7], in [8], in assay [5] and in assay [10] was Active. Moreover, in assay [9], the Activity result was “Dose-dependent effect”. The result in [4] was inactive.
Turning to `Cc1ccc2cc(C(=O)Nc3cccc(C(F)(F)F)c3)sc2n1`, the Kd in assay [1] and in [2] was over 400 µM each time. Also, the IC50 in [3] is over 400 µM.
